An excerpt weighted towards active compounds, which were near 0.9% of everything screened.
ABCG2 inh: ABCG2 efflux pump inhibitors, primary screen, multiplex with ABCB1, IgMXP3 cells, flow cytometry. JC-1 efflux. 0.1% of 190,000 active. inhibition, % at 6.6 µM. Broad substrate specificity ATP-binding cassette transporter ABCG2 (Homo sapiens), Q9UNQ0;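 active means inhibition above 80%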;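 further: 0% = DMSO and 100% = nicardipine control wells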
Target sequence (Q9UNQ0 whole entry, looked up): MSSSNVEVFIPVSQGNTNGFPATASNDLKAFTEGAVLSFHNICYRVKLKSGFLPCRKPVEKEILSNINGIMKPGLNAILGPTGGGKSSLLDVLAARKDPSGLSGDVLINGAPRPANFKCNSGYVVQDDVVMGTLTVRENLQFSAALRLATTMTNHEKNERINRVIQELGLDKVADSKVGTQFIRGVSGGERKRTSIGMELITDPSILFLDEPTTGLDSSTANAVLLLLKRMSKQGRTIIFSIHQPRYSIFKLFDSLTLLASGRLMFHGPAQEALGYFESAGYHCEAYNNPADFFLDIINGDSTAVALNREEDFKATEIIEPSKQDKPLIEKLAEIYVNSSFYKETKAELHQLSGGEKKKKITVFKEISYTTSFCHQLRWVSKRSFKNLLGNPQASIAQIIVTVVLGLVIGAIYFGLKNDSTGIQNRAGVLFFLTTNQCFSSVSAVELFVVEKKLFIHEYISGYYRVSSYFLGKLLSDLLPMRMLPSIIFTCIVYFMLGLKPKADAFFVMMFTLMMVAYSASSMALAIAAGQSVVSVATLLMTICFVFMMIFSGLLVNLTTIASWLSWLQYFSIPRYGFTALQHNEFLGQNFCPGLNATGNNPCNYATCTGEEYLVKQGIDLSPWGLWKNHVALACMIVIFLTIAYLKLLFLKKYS
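Test system: IgMXP3 (ABCG2) plus far-red-tagged CCRF-Adr (ABCB1) cells / Amount: 3 million cells/mL in well / Reagent: JC-1 transporter substrate / Timing: 10 min compound exposure, 25 °C / Signal: flow cytometry, 530 nm JC-1 signal / Read-out: percent efflux inhibition, scaled nicardipine 100% to DMSO 0% / Benchmarks: nicardipine as high control, DMSO as low control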
RGS4-Gao reg: modulators of RGS4 binding to Galphao, primary screen, biochemical, multiplexed bead flow cytometry | Guanine nucleotide-binding protein G(o) subunit alpha (Homo sapiens), P09471 | 0.33% of 220,000 active | actives lie on both sides | binding response (% of control), % at 10 µM; in the data active means binding response below about 49% or above about 150%; inactive means in between;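 further: fluorescent Galphao activated with aluminum fluoride binding bead-coupled RGS4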
ABCB1 inh: ABCB1 efflux pump inhibitors, primary screen, cell-based, multiplex, flow cytometry, ABCG2 counter-screen; ATP-dependent translocase ABCB1 (Homo sapiens), P08183; CCRF-Adr cells, JC-1 efflux; inhibition, % at 6.6 µM; 0.067% of 190,000 active; AID 1326, 2008; in the data active means inhibition above about 40%;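 further: 0% = vehicle and 100% = reference inhibitor; higher value means more JC-1 retained so stronger ABCB1 efflux block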
RGS8-Gao: RGS8-Galphao binding modulators, primary screen, biochemical, multiplexed bead flow cytometry; response (percent of control binding), % at 10 µM; Guanine nucleotide-binding protein G(o) subunit alpha (Homo sapiens), P09471; actives lie on both sides; 0.34% of 220,000 active; AID 1423, 2008; in the data active means response below about 60% or above about 140%; inactive means in between;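 further: Galphao activated as the GDP aluminium fluoride complex binding bead-coupled RGS8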
RGS7-Gao: RGS7-Galphao binding modulators, primary screen, biochemical, multiplexed bead flow cytometry. actives lie on both sides. 0.35% of 220,000 active. binding response (% of control), % at 10 µM. Guanine nucleotide-binding protein G(o) subunit alpha (Homo sapiens), P09471; in the data active means binding response below about 49% or above about 150%; inconclusive means no clear call, values can overlap the other calls; inactive means in between;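 further: fluorescent Galphao held in activated GDP-AlF4 state binding bead-coupled RGS7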
RGS16-Gao HTS: modulators of RGS16 binding to Galphao, primary screen, biochemical, human proteins, multiplexed bead flow cytometry. Regulator of G-protein signaling 16 (Homo sapiens) + Guanine nucleotide-binding protein …. bead-based flow cytometry RGS16-Galphao binding, fluorescence; actives lie on both sides. binding response (% of control), % at 10 µM. 0.38% of 220,000 active. AID 1441, 2008;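 further: Galphao activated by GDP with aluminum fluoride before binding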
RGS4-Gao HTS: modulators of RGS–Galpha-o binding, primary screen, biochemical, multiplexed beads, flow cytometry, RGS4/7/8/16/19. shares compounds with RGS16-Gao HTS. multiplexed bead flow cytometry. RGS4–Galpha-o binding response, % at 10 µM. 99% of 1,600 active;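 further: fluorescently labeled Galpha-o bound to GDP with aluminium fluoride binding biotinylated RGS beads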
Avidin counter: disruption of biotin probe capture by avidin, counter-screen for RGS protein interaction modulators, biochemical, flow cytometry, bead-based | inhibition, % at 10 µM | 1,700 tested, under 10 active | streptavidin beads, fluorescein-biotin binding | AID 1783, 2009 | shares compounds with RGS16-Gao HTS;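 active means inhibition above 50%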;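 further: median green fluorescence of gated singlet beads compared with DMSO control wells; 0% = DMSO wells and 100% = complete loss of bead fluorescence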
RGS8-Gao confirm: RGS8-Galphao binding modulators, confirmation, biochemical, multiplexed bead flow cytometry, single concentration; shares compounds with RGS16-Gao HTS; bead-based flow cytometry RGS8-Galphao binding, fluorescence; actives lie on both sides; binding response (% of control), % at 10 µM; 3% of 1,700 active; AID 1836, 2009; in the data active means binding response below about 72% or above about 130%; inactive means in between;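 further: Galphao activated as GDP AlF4 complex before binding bead RGS8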
RGS7-Gao single: RGS7-Galphao binding modulators, confirmation, biochemical, multiplexed bead flow cytometry, single concentration; shares compounds with RGS16-Gao HTS; bead-based flow cytometry RGS7-Galphao binding; actives lie on both sides; response (percent of control binding), % at 10 µM; 7.8% of 1,700 active; in the data active means response below about 75% or above about 130%; inactive means in between;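 further: fluorescent Galphao activated with GDP and aluminum fluoride binding bead-coupled RGS7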
RGS16-Gao conf: modulators of RGS16-Galphao protein binding, confirmation, biochemical, single concentration, multiplexed bead flow cytometry | shares compounds with RGS16-Gao HTS | bead-based flow cytometry; actives lie on both sides | response (% of control binding), % at 10 µM | 4% of 1,700 active | AID 1838, 2009; in the data active means response below about 74% or above about 130%; inactive means in between;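 further: Galphao activated as the GDP aluminium fluoride complex binding bead-coupled RGS16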
RGS4-Gao confirm: modulators of RGS4-Galphao protein binding, confirmation, biochemical, single concentration, multiplexed bead flow cytometry. shares compounds with RGS16-Gao HTS. actives lie on both sides. binding response (% of control), % at 10 µM. 4% of 1,700 active. AID 1840, 2009; in the data active means binding response below about 74% or above about 130%; inactive means in between
RGS19-Gao conf: regulators of RGS19-Galphao binding, confirmation, biochemical, single point, multiplexed bead flow cytometry; 5% of 1,700 active; bead-based flow cytometry RGS19-Galphao binding; actives lie on both sides; shares compounds with RGS16-Gao HTS; AID 1841, 2009; response (percent of control binding), % at 10 µM; in the data active means response below about 50% or above about 160%; inactive means in between;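 further: 100% = no compound control and 0% = blank background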
Starred values were filed as active, the others as inactive; i = inactive; ? = inconclusive; nt = no result shown; [ ] = remark or other dose. Unless noted, how the calls were made is not given here.

SMILES	ABCG2 inh	RGS4-Gao reg	ABCB1 inh	RGS8-Gao	RGS7-Gao	RGS16-Gao HTS	RGS4-Gao HTS	Avidin counter	RGS8-Gao confirm	RGS7-Gao single	RGS16-Gao conf	RGS4-Gao confirm	RGS19-Gao conf
CSC1=N/C(=C/c2cccnc2)C(=O)N1Cc1ccccc1	nt	-9.4*	nt	12*	?	-5.1*	nt	0	97	95	98	100	60
COCCCn1c(-c2ccc(Cl)cc2)n[nH]c1=S	4	nt	0	nt	nt	nt	nt	2	99	109	96	101	99
CCOc1ccc(/C=C/C(=O)c2ccccc2)cc1	nt	-8.9*	nt	23*	?	-3.6*	nt	-3	99	88	94	95	74
N#Cc1nc(-c2cccc3ccccc23)oc1NCCN1CCOCC1	nt	100	nt	106	102	108	nt	nt	nt	nt	nt	nt	nt
COc1ccc(CNC(=O)c2c(F)c(F)c(F)c(F)c2F)cc1	1	93	0	58*	51	97	93*	0	99	92	100	97	91
CCCn1c(=O)c(C(=O)NCc2ccncc2)c(O)c2ccccc21	0	78	0	93	78	91	nt	nt	nt	nt	nt	nt	nt
CCn1c(=O)c(C(=O)NCc2cccnc2)c(O)c2ccccc21	13	122	0	nt	nt	nt	nt	0	101	97	101	96	100
COc1cc(CN(C(=S)NCC(=O)NC2CC2)C2CCCC2)cc(OC)c1OC	4	102	0	105	103	109	nt	nt	nt	nt	nt	nt	nt
O=C(CN1CCCCC1)Nc1ccc(N2CCCCCC2)cc1	1	105	1	106	104	104	nt	nt	nt	nt	nt	nt	nt
C#CCNC(=O)C1=C[C@H](C2CCCCC2)[C@@H](CCCO)[C@H](OCC)O1	3	52	1	44*	38*	41	52*	0	99	98	102	100	117
COc1ccc(/C=C(\C#N)C(=O)OCC(=O)Nc2ccc(-c3nc4ccc(C)cc4s3)cc2)cc1	-1	101	-1	102	101	111	nt	nt	nt	nt	nt	nt	nt
CCOc1ccc(CC(=O)Nc2ccc(NC(=O)c3ccco3)cc2)cc1OCC	0	28*	0	23*	20*	16*	nt	0	102	104	105	105	100
O=C(NCC(=O)N(CC1CCCO1)C(C(=O)NC1CCCCC1)c1ccc(F)cc1)c1ccco1 (configuration not stated)	1	165*[activator]	1	94	237*[activator]	106	nt	1	99	98	99	99	102
CN(C)S(=O)(=O)c1cccc(-n2sc3ccccc3c2=O)c1	-2	93	0	55*	?	17*	93*	nt	nt	nt	nt	nt	nt
CCCCNC(=O)Nc1nc2ccc(CC)cc2s1	1	100	0	101	103	101	nt	nt	nt	nt	nt	nt	nt
Cc1ccc(Cl)c(OC(=O)c2nn(C(C)C)c(=O)c3ccccc23)c1	1	101	1	119	101	248*[activator]	101*	2	103	103	103	105	92
CCOC(=O)c1c(C)[nH]c(C(=O)CSc2nnc(-c3ccncc3)n2CC)c1C	17	101	1	99	100	105	nt	nt	nt	nt	nt	nt	nt
COc1ccc(OC)c(NC(=O)Nc2nnc(N3CCC(C)CC3)s2)c1	9	40*	0	58*	43*	40	nt	0	109	108	118	106	108
Cc1c(NC(=O)c2ccc(-c3ccc([N+](=O)[O-])cc3Cl)o2)c(=O)n(-c2ccccc2)n1C	6	102	-1	92	104	68	nt	nt	nt	nt	nt	nt	nt
O=C(CN1N=C(c2ccc(Cl)cc2)CCC1=O)NCCN1CCc2ccccc2C1	6	14*	1	13*	4.0*	-2.4*	nt	-1	110	106	116	107	135
O=C1CC(=O)CC(c2ccccc2)C1	2	102	1	100	96	110	nt	nt	nt	nt	nt	nt	nt
CC1(C)C(=O)OC(/C=C\c2cccc([N+](=O)[O-])c2)C(C)(C)C1=O (configuration not stated)	1	101	0	101	?	102	nt	nt	nt	nt	nt	nt	nt
Cn1c(=O)c2c(=O)cc(N)[nH]c2n(C)c1=O	nt	97	nt	77	?	100	nt	0	100	103	101	102	99
O=C(Nc1ccc(C2SCCS2)cc1)c1ccccc1	nt	99	nt	102	?	100	nt	nt	nt	nt	nt	nt	nt
CCOC(=O)c1ccc(N2C(=O)CC(N3CCN(C/C=C/c4ccccc4)CC3)C2=O)cc1 (configuration not stated)	15	134	10	153*[activator]	122	i	134*	0	109	108	112	105	115
CCOC(=O)C(CSCc1ccccc1)NC(=O)OC(C)(C)C (configuration not stated)	2	93	1	98	98	-920*	93*	nt	nt	nt	nt	nt	nt
